Compound activity from PubChem.
Mcl1 Noxa PPI = disrupts binding of human Mcl-1 to Noxa peptide; Q07820; TR-FRET Mcl-1/Noxa peptide binding, 2 h; inhibition, % at 21.7 µM; 220,000 tested, 1.5% active; AID 1022;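 active = compounds that cut the protein-peptide binding signal by more than 50% relative to plate controls in a single-dose test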;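 also: His-tagged Mcl-1 with rhodamine Noxa BH3 peptide and terbium anti-His antibody; 0% = Mcl-1 plus Noxa peptide wells and 100% = peptide-only wells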
Target sequence (Q07820 whole entry, looked up): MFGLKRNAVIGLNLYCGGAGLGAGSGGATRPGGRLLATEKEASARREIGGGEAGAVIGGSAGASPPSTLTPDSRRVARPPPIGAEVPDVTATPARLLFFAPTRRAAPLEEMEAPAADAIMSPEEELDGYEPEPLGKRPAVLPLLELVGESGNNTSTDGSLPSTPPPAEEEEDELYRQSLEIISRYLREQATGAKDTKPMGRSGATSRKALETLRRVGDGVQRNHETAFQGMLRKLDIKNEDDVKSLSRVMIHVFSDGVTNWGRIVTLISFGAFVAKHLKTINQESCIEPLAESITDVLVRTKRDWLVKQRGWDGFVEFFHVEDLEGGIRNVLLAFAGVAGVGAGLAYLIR
Mcl-1 Bim block = human Bim-Mcl-1 interaction inhibition; Q07820; Bead-based flow cytometry, Bim peptide-Mcl-1 binding; inhibition, % at 10 µM; 190,000 tested, 0.1% active; AID 1009; in the data active = inhibition above about 40%;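 also: 0% = no compound tracer wells and 100% = peptide blocker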
EBV gp42 inh = EBV gp42 inhibition | Q1HVG2 | Fluorescence polarization binding assay, mP read-out | inhibition, % (tested at 21.74 µM) | 220,000 tested, 0.42% active; in the data active = inhibition above about 50%
Target sequence (Q1HVG2 whole entry, looked up): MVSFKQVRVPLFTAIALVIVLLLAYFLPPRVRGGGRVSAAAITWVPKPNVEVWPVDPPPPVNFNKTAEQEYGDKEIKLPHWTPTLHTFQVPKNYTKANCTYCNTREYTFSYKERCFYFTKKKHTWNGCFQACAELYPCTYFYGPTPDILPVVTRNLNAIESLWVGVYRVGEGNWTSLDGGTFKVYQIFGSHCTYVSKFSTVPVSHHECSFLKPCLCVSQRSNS
MCL1-BIM inh = disrupts human MCL1 binding to BIM-BH3 peptide; GST-MCL1 / FITC-Bim-BH3 fluorescence polarization; Q07820; 320,000 tested, 0.68% active; AID 2057; inhibition, % at 10.9 µM;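 active = inhibition above the mean inhibition of all tested compounds plus 3 SD, set per campaign, cut at about 40% in these data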;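 also: 0% = DMSO wells and 100% = unlabeled Bim-BH3 peptide control; higher means more loss of mP so more displacement of Bim peptide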
RBBP9 inh = human RBBP9 hydrolase inhibition; O75884; recombinant RBBP9, FP-Rh probe fluorescence polarization; inhibition, % at 7.94 µM; 220,000 tested, 0.2% active;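 active = inhibition above the campaign mean of all tested compounds plus 3 SD, cut at about 14% in these data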;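 also: plate controls were DMSO wells with RBBP9 for no effect and wells lacking RBBP9 protein for full effect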
Target sequence (O75884 whole entry, looked up): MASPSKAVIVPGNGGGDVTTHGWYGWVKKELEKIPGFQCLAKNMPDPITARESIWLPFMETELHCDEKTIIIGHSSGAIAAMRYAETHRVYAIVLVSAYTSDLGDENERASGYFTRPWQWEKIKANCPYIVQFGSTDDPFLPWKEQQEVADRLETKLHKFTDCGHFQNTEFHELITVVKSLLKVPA
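Measured by – fluorescence polarization · Test system – RBBP9 protein · Input – 2.5 µM RBBP9 dispensing solution, before mixing · Measure – percent inhibition from mP, scaled between DMSO and no-protein wells · Benchmarks – DMSO-treated enzyme wells and wells lacking RBBP9 · Times – preincubation 30 min plus labeling 45 min at 25 °C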
Mcl1 Bid PPI = Mcl-1/Bid interaction inhibition. Q07820. TR-FRET Mcl-1/Bid-Dy647 peptide binding, 1536-well. inhibition, % at 21.7 µM. 220,000 tested, 0.97% active;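 active = compounds that cut the binding signal by more than half at the single screening dose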;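 also: His-tagged Mcl-1 with europium anti-His antibody binding Bid BH3 peptide; 0% = Mcl-1 plus peptide wells and 100% = peptide-only wells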
RBBP9 inh conf = confirmation of human RBBP9 inhibitors; 410 tested, 36% active; shares compounds with RBBP9 inh; inhibition, % at 7.94 µM; recombinant RBBP9, FP-Rh probe fluorescence polarization;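 active = inhibition above the hit cutoff derived for the primary screen, cut at about 15% in these data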;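 also: 0% = RBBP9 with DMSO and 100% = wells lacking RBBP9 protein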
Bcl-xL conf = Bcl-xL (human) inhibition, MCL1 counter-screen confirmation. shares compounds with MCL1-BIM inh. GST-Bcl-xL / FITC-Bim BH3 peptide FP binding. inhibition, % at 10.9 µM. 1,700 tested, 54% active. AID 2166;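 active = inhibition above a cutoff equal to the mean inhibition of all tested compounds plus 3 SD, cut at about 30% in these data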;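 also: 0% = DMSO wells and 100% = unlabeled Bim BH3 control peptide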
MCL1 BIM confirm = confirmation of human MCL1 and BIM-BH3 interaction inhibitors | GST-MCL1 / FITC-Bim-BH3 fluorescence polarization | inhibition, % at 10.9 µM | 1,700 tested, 61% active | shares compounds with MCL1-BIM inh;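 active = inhibition above the average of all tested compounds plus 3 SD, cut at about 40% in these data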;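 also: 0% = DMSO wells and 100% = unlabeled Bim-BH3 control peptide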
* hit, by the source's call; x = no result shown. Hits are enriched below; roughly 2.2% of the tested compounds scored in any of these assays.

SMILES	Mcl1 Noxa PPI	Mcl-1 Bim block	EBV gp42 inh	MCL1-BIM inh	RBBP9 inh	Mcl1 Bid PPI	RBBP9 inh conf	Bcl-xL conf	MCL1 BIM confirm
Nc1ccccc1N1CCN(C(=O)c2ccccc2)CC1	14.6	0.0	-10.6	108.3*	15.0*	-23.4	0.7	12.3	10.6
CC1CCN(c2nc3ccccn3c(=O)c2C=O)CC1	-6.3	-3.0	-10.1	1.7	-8.4	-49.2	x	x	x
COc1cccc(CNC(=O)CN(C)S(=O)(=O)c2cccc3cccnc23)c1	17.2	x	-17.4	0.8	20.9*	-47.8	1.8	x	x
Clc1ccccc1OCc1nnc2n1CCCCC2	-15.4	x	-12.8	0.3	-5.2	-16.3	x	x	x
COC(=O)C1CSc2[nH]c(=O)sc2C1c1ccc(O)c(OC)c1 (configuration not stated)	6.9	2.0	-8.5	1.6	14.4*	-38.7	0.8	x	x
C/C(=N\OC(=O)c1ccc(Cl)cc1)c1nccs1	12.1	-1.0	-4.6	1.8	33.8*	2.1	79.6*	x	x
Cc1cc(NC(=O)COC(=O)c2ccccc2[N+](=O)[O-])no1	7.6	-2.0	-13.3	1.1	-1.2	-32.5	x	x	x
N#C/C(=C\c1cc(O)c(O)c(O)c1)C(N)=O	13.3	x	-54.3	52.6*	18.2*	-44.2	20.4*	18.9	3.8
O=C(O[C@@H]1OC2COC(=O)c3cc(O)c(O)c(O)c3-c3c(cc(O)c(O)c3O)C(=O)O[C@@H]([C@H]1O)[C@@H]2O)c1cc(O)c(O)c(O)c1	113.1*	11.0	-14.3	91.2*	19.3*	-28.9	31.5*	74.0*	87.4*
COc1ccc(S(=O)(=O)N(C(=O)c2ccco2)c2cc3sc(=O)oc3c3ccccc23)cc1	19.0	-1.0	-0.8	44.5*	28.9*	-30.1	9.0	1.1	-3.5
O=C1CN(CC(=O)NC2CCCc3ccccc32)CCN1 (configuration not stated)	x	x	x	5.7	x	x	x	x	x
CC(=O)Nc1ccc(NC(=O)c2ccc(COc3ccc4c(C)cc(=O)oc4c3)cc2)cc1	28.0	-5.0	-49.0	-3.7	-14.9	49.2	x	x	x
COCc1c(C(=O)N/N=C/c2ccncc2)nnn1-c1nonc1N	x	x	x	11.4	x	x	x	x	x
Cc1nc2cc(NC(=O)N(C)c3ccc4ccccc4c3)ccc2o1	-2.3	-1.0	-2.1	11.6	15.8*	-10.3	4.5	x	x
O=C1CSC(=S)N1/N=C/c1ccc(O)c(O)c1O	100.6*	x	69.9*	84.9*	14.6*	100.1*	27.1*	74.7*	93.5*
Cc1nnc(Sc2cc(NCCCO)c([N+](=O)[O-])c3nonc23)s1	78.8*	-3.0	-9.3	x	21.8*	-79.3	30.5*	x	x
COc1ccc(OC)c(C(=O)Nc2c(O)ccc3ccccc23)c1	x	x	x	4.8	x	x	x	x	x
CCC(C)(C)C1CCc2[nH]nc(C(=O)NCc3ccc(Cl)cc3)c2C1 (configuration not stated)	x	x	x	10.5	x	x	x	x	x
O=C(CCNC(=O)C1CCN(S(=O)(=O)c2ccc(F)cc2)CC1)Nc1ccccc1	x	x	x	-0.2	x	x	x	x	x
Cc1cc(NC(=O)COc2ccc3ccccc3c2)no1	x	x	x	-4.2	x	x	x	x	x
NC(=S)N/N=C/c1coc2cc(Br)ccc2c1=O	18.3	x	-34.5	-4.0	-5.8	-27.4	x	x	x
O=C(CSc1nc2ccccc2c(=O)[nH]1)c1ccc(O)cc1O	2.9	-2.0	2.9	x	-6.1	-21.6	x	x	x
Cc1nnc(Sc2cc(NCCO)c([N+](=O)[O-])c3nonc23)s1	76.7*	5.0	-22.2	x	17.9*	-88.7	24.2*	x	x
COc1ccc(/C=N/NC(=O)c2cccc([N+](=O)[O-])c2)cc1O	27.1	0.0	-3.9	2.8	-4.0	-30.5	x	x	x
CN(C)/C=C/C(=O)c1ccc([N+](=O)[O-])c(CS(=O)(=O)c2ccc(Cl)cc2)c1	x	x	x	-1.1	x	x	x	x	x
SMILES	Mcl1 Noxa PPI	Mcl-1 Bim block	EBV gp42 inh	MCL1-BIM inh	RBBP9 inh	Mcl1 Bid PPI	RBBP9 inh conf	Bcl-xL conf	MCL1 BIM confirm
O=C(CSc1nc(-c2ccccc2)cc(=O)[nH]1)N1CCc2ccccc21	-1.7	-1.0	12.4	3.1	15.8*	-11.9	0.2	x	x
COC/C=C/C1=CC2=CC(=O)C(C)(OC(=O)c3cnc4ccccc4n3)C(=O)C2=CN1C(CO)CO (configuration not stated)	0.5	x	-0.5	13.0	x	-62.2	x	x	x
C=CCOc1ccc(CNc2ccc3[nH]c(=O)[nH]c3c2)cc1OCC	20.9	2.0	-22.9	2.0	17.6*	-47.5	14.4*	x	x
CCc1ccc(C)[n+](CC(=O)c2cccs2)c1	x	x	x	4.3	x	x	x	x	x
COc1ccc(/C=C/C(=O)C(C(N)=O)=C2SCCS2)cc1	20.1	17.0	-24.8	7.6	4.8	-8.6	x	x	x
COc1ccc(OC)c2c1C(=O)C(Cl)=C(Cl)C2=O	98.6*	x	-38.6	70.8*	78.8*	-77.8	81.4*	47.0*	65.2*
Oc1ccc(-c2cn3c(n2)SCC3)cc1O	95.2*	7.0	-22.5	60.0*	20.9*	-133.6	51.3*	30.4*	54.9*
CCN=c1scc(C)n1/N=C/c1ccc(O)c(O)c1O	60.2*	7.0	-6.1	51.7*	33.9*	-28.3	60.8*	33.1*	57.4*
CCC(=O)NC1=C(Cl)C(=O)C(NC(=O)CC)=C(Cl)C1=O	92.2*	x	-15.9	x	58.7*	-183.9	64.9*	x	x
Cc1ccc(S(=O)(=O)N(C(=O)c2ccco2)c2cc3sc(=O)oc3c3ccccc23)cc1	10.9	7.0	-8.6	43.6*	40.0*	1.5	5.3	14.6	10.4
CCOC(=O)COc1ccc2ccccc2c1/C=C/[N+](=O)[O-]	19.1	-6.0	-6.5	7.9	-9.6	15.2	x	x	x
[O-]c1c[n+](-c2ccccc2)no1	-3.9	x	-24.3	1.1	1.8	-7.1	x	x	x
C/C(=N/OC(=O)c1ccc(C)cc1)c1cccs1	2.2	-1.0	-14.9	14.3	16.1*	-32.1	18.4*	x	x
COc1ccc(Br)cc1S(=O)(=O)N(CC(=O)N1CCN(C)CC1)c1ccccc1	x	x	x	10.8	x	x	x	x	x
Cc1ccc(C)c(N(CC(=O)NCc2ccco2)C(=O)CCC(=O)Nc2nccs2)c1	x	x	x	-2.6	x	x	x	x	x
O=[N+]([O-])c1c(NCCCO)cc(Sc2nc3ccccc3s2)c2nonc12	50.2	5.0	11.7	60.0*	17.2*	-39.0	23.0*	x	x
COCCN=c1scc(-c2cccs2)n1/N=C/c1ccc(O)c(O)c1O	89.3*	4.0	16.6	48.6*	35.8*	-64.9	63.4*	64.9*	93.5*
c1coc(-c2nc(-c3ccco3)c(-c3ccco3)nc2-c2ccco2)c1	108.5*	0.0	63.1*	105.6*	25.9*	96.9*	18.6*	18.4	56.9*
